Most compounds without a hit are left out; they make up all but 4.7% or so of the library.
ADAM17 inh – inhibits human ADAM17. recombinant ADAM17, EDANS/DABCYL FRET peptide cleavage. 0.83% of 370,000 active. AID 720648. P78536. inhibition, % at 6.95 µM;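 active = inhibition above the mean of compounds lying between control limits plus 3 SD, set per campaign, cut at about 8.5% in these data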
Target sequence (P78536 215-824 limits assumed): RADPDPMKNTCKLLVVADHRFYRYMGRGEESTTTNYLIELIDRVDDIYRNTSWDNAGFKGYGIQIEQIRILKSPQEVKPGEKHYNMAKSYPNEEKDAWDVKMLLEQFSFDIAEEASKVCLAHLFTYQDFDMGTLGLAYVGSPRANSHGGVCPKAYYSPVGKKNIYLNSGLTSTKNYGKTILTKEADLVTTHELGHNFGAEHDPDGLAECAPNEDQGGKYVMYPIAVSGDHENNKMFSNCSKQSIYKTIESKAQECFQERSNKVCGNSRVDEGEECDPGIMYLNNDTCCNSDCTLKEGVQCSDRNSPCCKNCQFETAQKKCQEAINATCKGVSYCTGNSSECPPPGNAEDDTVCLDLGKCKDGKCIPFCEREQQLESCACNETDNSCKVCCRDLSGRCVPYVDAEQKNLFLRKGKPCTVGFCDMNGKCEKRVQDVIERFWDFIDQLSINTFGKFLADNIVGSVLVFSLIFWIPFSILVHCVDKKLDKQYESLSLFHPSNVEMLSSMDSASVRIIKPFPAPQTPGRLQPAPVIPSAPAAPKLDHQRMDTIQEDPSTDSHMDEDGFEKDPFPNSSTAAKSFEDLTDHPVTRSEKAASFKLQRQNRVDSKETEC
SKN-1 block – blocks SKN-1 activity in C. elegans | C. elegans VP596 Pgst-4::GFP/RFP ratio, acrylamide-induced, 24 h | inhibition, % at 21.8 µM | 0.49% of 360,000 active;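 active = interference check ratio from 0.5 to 1.5 plus GFP to RFP signal ratio inhibition reaching or exceeding a fixed threshold, cut at about 30% in these data, passing the limit was not always enough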
MT1-MMP act inh – blocks activation of human MT1-MMP; HT1080 RFP-PRO-GFP cells, GFP/RFP ratio fluorescence, overnight; percent of plate control window, DMSO zero; GFP/RFP ratio change, % at 20 µM; 0.061% of 360,000 active; P50281;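 active = GFP/RFP ratio change of at least 30% with cell ATP level not reduced by more than half and red fluorescence within 50% of control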
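Material: RFP-PRO-GFP reporter HT1080 cells. Dosing: single-point 20 µM compound, 1% DMSO. Controls: DMSO and RFP-L50D-GFP cell wells. Timing: cells overnight before dosing, compound overnight, 37 °C, 5% CO2. Measure: GFP/RFP fluorescence ratio.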
ADAM10 inh – inhibitors of human ADAM10; recombinant ADAM10, EDANS/DABCYL FRET peptide cleavage, 3 h; inhibition, % at 7 µM; AID 720582; O14672; 0.62% of 370,000 active;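 active = inhibition above a per-campaign cutoff equal to the mean of compounds falling between control-based bounds plus 3 SD, cut at about 20% in these data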
MPTP inh – blocks calcium-induced mitochondrial swelling; isolated mouse mitochondria, Ca2+ swelling absorbance, 30 min; inhibition, % at 10 µM; 1.4% of 360,000 active;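 active = inhibition of 50% or more, scaled per plate between neutral and stimulator controls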
GRIN3A LBD mod – modulates the human NR3A ligand-binding domain | Tm shift relative to glycine control, % at 25 µM | 2.5% of 340,000 active | AID 1259313 | NR3A LBD differential scanning fluorimetry, Tm shift; 0% = protein alone, 100% = glycine-bound protein;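 active = melting temperature shift of at least 10% of the positive control shift, at one fixed dose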
ADAM10 counter – ADAM10 inhibition, counter-screen for ADAM17 exosite hits. shares compounds with ADAM17 inh. 47% of 2,900 active. inhibition, % at 6.95 µM. recombinant ADAM10, EDANS/DABCYL FRET peptide cleavage, 3 h;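 active = mean inhibition over the triplicate runs exceeds the activity threshold set in the earlier primary screen, cut at about 20% in these data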
ADAM17 confirm – confirmation of inhibitors of human ADAM17 | shares compounds with ADAM17 inh | recombinant ADAM17, EDANS/DABCYL QFRET peptide cleavage | inhibition, % at 6.95 µM | 65% of 2,900 active | AID 743257;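 active = mean inhibition across replicates above the hit cutoff set in the primary screen, cut at about 8.5% in these data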
Of the large screens only hits and unclear results are named; the others gave an inactive call (follow-up assays come after a bar, where shown).

Oc1cccc2ccc(Nc3ccccn3)nc12	ADAM17 inh 49.6, ADAM10 inh 59.8 | ADAM10 counter 31.9 | ADAM17 confirm 46.8
Nc1nc(N(Cc2ccccc2)Cc2ccccc2)nc(C(F)(F)F)n1	ADAM17 inh 9.1 | ADAM10 counter inactive | ADAM17 confirm 8.9
CC(=O)Nc1ccc(S(=O)(=O)NCC(=O)OCC(=O)NCc2ccc3c(c2)OCO3)cc1	ADAM17 inh 9.6 | ADAM10 counter inactive | ADAM17 confirm inactive
CN(C)S(=O)(=O)c1cc(NC(=O)COC(=O)Cc2cccc3ccccc23)ccc1Cl	ADAM17 inh 8.8 | ADAM10 counter 27.4 | ADAM17 confirm 17.3
CC(C)(C)NC(=S)N/N=C/c1cc(Br)c(O)c(Br)c1	none
C[C@H](CO)N1C[C@H](C)[C@@H](CN(C)S(=O)(=O)c2ccc(F)cc2)Oc2c(NC(=O)c3ccncc3)cccc2C1=O	ADAM17 inh 10 | ADAM10 counter inactive | ADAM17 confirm inactive
CNC(=S)N1N=C(c2ccc(Br)cc2)CC1c1ccc(Br)cc1 (configuration not stated)	ADAM17 inh 11.5 | ADAM10 counter 27.4 | ADAM17 confirm 17.3
Cn1c(=O)cc(N2CCCCC2)[nH]c1=O	none
CC(C)(C)c1cc(NC(=O)COC(=O)c2ccc(O)cc2O)n(-c2ccccc2)n1	none
Cc1c(Nc2nc3ccccc3n3cnnc23)cccc1[N+](=O)[O-]	none
CN(C)CCCN(C(=O)c1ccc(S(=O)(=O)N(C)Cc2ccccc2)cc1)c1nc2cc3c(cc2s1)OCO3	none
COc1cc(NC(=O)Cn2cnc(S(=O)(=O)N3CCOCC3)c2)cc(OC)c1OC	none
Cc1ccccc1NC(=S)/C(=C(\[O-])c1cc(C)n(Cc2ccccc2Cl)c1C)[n+]1ccccc1	ADAM17 inh 12.2 | ADAM10 counter 23.9 | ADAM17 confirm 9.4
C/C(=N\NC(=O)Cn1nc(C)c([N+](=O)[O-])c1C)c1ccco1	none
Cc1ccccc1OCCC(=O)OCC(=O)N1c2ccccc2NC(=O)C1(C)C	none
COc1ccc(/C=C/c2cc[n+](C(=O)Cc3ccccc3)cc2)cc1	none
COc1cc(NC(=O)Cn2nnc(-c3ccccc3N)n2)cc(OC)c1	ADAM17 inh 9.6 | ADAM10 counter inactive | ADAM17 confirm inactive
N#CCOc1ccccc1CNC[C@H]1O[C@@H](n2cnc(C(N)=O)n2)[C@H](O)[C@@H]1O	ADAM17 inh 9.7 | ADAM10 counter inactive | ADAM17 confirm inactive
CC(C)c1ccc(NS(=O)(=O)c2ccc(-n3cccn3)cc2)cc1	ADAM17 inh 9.1 | ADAM10 counter 21 | ADAM17 confirm 12
CCOc1ccc(NC(=O)COC(=O)c2ccc3c(c2)OCO3)cc1	none
CC(C)(C)OC(=O)NCCCC[C@H](NC(=O)c1nc[nH]c1C(=O)NC1CCN(C(=O)OC(C)(C)C)CC1)C(=O)OC(C)(C)C	ADAM17 inh 8.9 | ADAM10 counter inactive | ADAM17 confirm inactive
CN(C)C(=O)c1cn(-c2ccccc2)nc1-c1cccs1	none
CC(=O)N/C(=C\c1ccc(C)o1)C(=O)NCc1ccccc1	none
Cc1ccc(S(=O)(=O)N2C[C@H]3C(=O)C[C@@H](c4ccccc4)N(S(=O)(=O)c4ccc(C)cc4)[C@H]3C[C@H]2c2cccc3ccccc23)cc1	ADAM17 inh 11 (no result: GRIN3A LBD mod) | ADAM10 counter inactive | ADAM17 confirm 13
O=C(NNC(=O)c1csc(-c2ccccc2)n1)c1ccccc1	ADAM17 inh 8.8 (no result: GRIN3A LBD mod) | ADAM10 counter inactive | ADAM17 confirm inactive
CCOc1ccc(OCCC(=O)OCC(=O)N(CC)c2c(N)n(Cc3ccccc3)c(=O)[nH]c2=O)cc1	none
COC(=O)C1=C(C)N(Cc2cccc(C(F)(F)F)c2)C(=NCc2ccccc2C(F)(F)F)NC1c1cccc(F)c1 (configuration not stated)	ADAM17 inh 9.6 (no result: SKN-1 block, MT1-MMP act inh, MPTP inh, GRIN3A LBD mod) | ADAM10 counter 20.6 | ADAM17 confirm 17.5
O=C(CN1CCOCC1)Nc1ccccc1C(=O)O	none
COc1ccc(NC(=O)CN2CCCC2c2cccs2)cc1S(=O)(=O)N1CCCCC1 (configuration not stated)	ADAM17 inh 9.5 | ADAM10 counter inactive | ADAM17 confirm inactive
CCCCN(C(=O)C1CSC2(C)CCC(=O)N12)c1c(N)n(CC(C)C)c(=O)[nH]c1=O (configuration not stated)	none
CCCc1c(-c2ccc(F)cc2F)ncn1Cc1cccc(-c2ccccc2)c1	ADAM17 inh 16.1 (no result: GRIN3A LBD mod) | ADAM10 counter inactive | ADAM17 confirm inactive
COc1ccc(OC)c(NC(=O)C2(C)CCN2C(C)C)c1 (configuration not stated)	none (no result: GRIN3A LBD mod)
O=C(CNS(=O)(=O)c1ccccc1)NCC(=O)OCc1ccc(Br)cc1	none
C=CCN=C1NC(c2cccc(Cl)c2)C(C(=O)OC)=C(C)N1Cc1cccc(C(F)(F)F)c1 (configuration not stated)	ADAM17 inh 10.0 (no result: SKN-1 block, MT1-MMP act inh, MPTP inh, GRIN3A LBD mod) | ADAM10 counter inactive | ADAM17 confirm inactive
Cc1ccc(Nc2ncnc3sc(C)c(C)c23)cc1C	ADAM17 inh 9.1 | ADAM10 counter inactive | ADAM17 confirm inactive
Cc1ccc(C(=O)CCC(=O)OC(C)C(=O)NC2CCCCC2C)cc1 (configuration not stated)	none
CC(C)(C)C1CCC(=O)C(C2(O)C(=O)Nc3ccccc32)C1 (configuration not stated)	ADAM17 inh 12.0 | ADAM10 counter inactive | ADAM17 confirm inactive
CCC1CCC2(CC1)NC(=O)N(CC(=O)c1c(C)[nH]c3ccccc13)C2=O (configuration not stated)	ADAM17 inh 8.9 | ADAM10 counter inactive | ADAM17 confirm inactive
Cc1[nH]c2ccccc2c1/C=N\NC(=O)CNc1ccc2c(c1)OCO2	ADAM17 inh 12.9 | ADAM10 counter inactive | ADAM17 confirm inactive
CSCSC1=C(C#N)C(c2ccccc2Cl)C(C(C)=O)=C(C)N1 (configuration not stated)	ADAM17 inh 15.3 | ADAM10 counter inactive | ADAM17 confirm 9.3
Cc1ccccc1N=Nc1c(C)[nH]n(-c2ccccc2)c1=O	none (no result: ADAM17 inh, SKN-1 block, MT1-MMP act inh, ADAM10 inh, MPTP inh)
CC12CCC(C(=O)NCc3ccccc3)(OC1=O)C2(C)C (configuration not stated)	none
COc1cccc(N2C(=O)C(O)=C(C(C)=O)C2c2ccc(OC)c(OC)c2)c1 (configuration not stated)	none

Screens deposited in PubChem BioAssay by several laboratories.
